Measurements from ChEMBL document CHEMBL1681789, “New bichalcone analogs as NF-κB inhibitors and as cytotoxic agents inducing Fas/CD95-dependent apoptosis” (Bioorg Med Chem, 2011).
The source made the active and inactive calls. No cut-off for these calls is given here.

Assays:
BV-2 = experiment: Inhibition of NADPH oxidase mediated-ROS production in mouse BV2 cells; type: cell-based
Outline: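 Compounds were incubated with 50 µg microglial cell homogenate for 20 min at 37 °C in the dark. Superoxide production was started with 200 µM NADPH, and chemiluminescence was followed for 30 min; the AUC represents ROS production. DPI served as positive control.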

HCT-8 = experiment: Cytotoxicity against human HCT8 cells at 20 ug/ml after 3 days; type: functional, cell-based
DU-145 = experiment: Cytotoxicity against human DU145 cells at 20 ug/ml after 3 days; type: functional, cell-based
[1] = Inhibition of Nitric oxide synthase activity in mouse BV2 cells assessed as LPS-induced NO production after 24 hrs by Griess reaction; type: cell-based; details: BV-2, 24 h
Outline: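 Murine BV2 microglia were cultured in DMEM with 5% FBS and given 1–50 µM drug with 0.5 µg/mL LPS. Nitrite accumulated in the medium over 24 h was measured by Griess reagent. IC50 values are means ± SEM from 3–6 experiments on different days using different passages.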

KB = experiment: Cytotoxicity against human KB cells at 20 ug/ml after 3 days; type: functional, cell-based
A549 = experiment: Cytotoxicity against human A549 cells at 20 ug/ml after 3 days; type: functional, cell-based

Row | Compound | inhibition (BV-2) | Activity (HCT-8) | Activity (DU-145) | IC50 [1] | Activity (KB) | Activity (A549)
1 | O=C(/C=C/c1ccccc1Cl)c1ccc(N2CCN(Cc3cc(C(=O)/C=C/c4ccccc4Cl)ccc3O)CC2)cc1 | inactive | inactive | inactive | 30.5 µM | inactive | inactive
2 | Cc1ccc(/C=C/C(=O)c2ccc(N3CCN(Cc4cc(C(=O)/C=C/c5ccc(C)o5)ccc4O)CC3)cc2)o1 | inactive | inactive | inactive | 2.4 µM | inactive | inactive
3 | COc1cc(C(=O)/C=C/c2ccccc2Cl)cc(CN2CCN(c3ccc(C(=O)/C=C/c4ccccc4Cl)cc3)CC2)c1O | inactive | inactive | inactive | 10.9 µM | inactive | inactive
4 | Cc1ccsc1/C=C/C(=O)c1ccc(N2CCN(Cc3cc(C(=O)/C=C/c4sccc4C)ccc3O)CC2)cc1 | inactive | inactive | inactive | 7.5 µM | inactive | inactive
5 | COc1cc(C(=O)/C=C/c2cccs2)cc(CN2CCN(c3ccc(C(=O)/C=C/c4cccs4)cc3)CC2)c1O | inactive | inactive | inactive | 2.7 µM | inactive | inactive
6 | COc1cc(C(C)=O)cc(CN2CCN(c3ccc(C(C)=O)cc3)CC2)c1O | inactive | inactive | inactive | 15.9 µM | inactive | inactive
7 | COC(=O)[C@@H](N)CCCNC(=N)N[N+](=O)[O-] [L-NAME] | – | – | – | 18.9 µM | – | –
8 | O=C(/C=C/c1ccccc1)c1ccc(N2CCN(Cc3cc(C(=O)/C=C/c4ccccc4)ccc3O)CC2)cc1 | inactive | inactive | inactive | 2.8 µM | inactive | inactive
9 | COc1ccc(/C=C/C(=O)c2ccc(N3CCN(Cc4cc(C(=O)/C=C/c5ccc(OC)cc5)cc(OC)c4O)CC3)cc2)cc1 | inactive | inactive | inactive | 3.5 µM | inactive | inactive
10 | CC(=O)c1ccc(N2CCN(Cc3cc(C(C)=O)ccc3O)CC2)cc1 | inactive | inactive | inactive | 6.6 µM | inactive | inactive
11 | O=C(/C=C/c1ccc2c(c1)OCO2)c1ccc(N2CCN(Cc3cc(C(=O)/C=C/c4ccc5c(c4)OCO5)ccc3O)CC2)cc1 | inactive | inactive | inactive | 2.1 µM | inactive | inactive
12 | O=C(/C=C/c1ccc(Cl)cc1Cl)c1ccc(N2CCN(Cc3cc(C(=O)/C=C/c4ccc(Cl)cc4Cl)ccc3O)CC2)cc1 | inactive | inactive | inactive | 25.7 µM | inactive | inactive
13 | Cn1cccc1/C=C/C(=O)c1ccc(N2CCN(Cc3cc(C(=O)/C=C/c4cccn4C)ccc3O)CC2)cc1 | inactive | inactive | inactive | 1.2 µM | inactive | inactive
14 | O=C(/C=C/c1ccco1)c1ccc(N2CCN(Cc3cc(C(=O)/C=C/c4ccco4)ccc3O)CC2)cc1 | inactive | inactive | inactive | 1.7 µM | inactive | inactive
